Common to all, as to format: functional
The test system of one experiment is HT-29. The experiment in a line: Growth inhibition of human HT-29 cells. The settings on record: for CC50: read-out: LC50 (the source's name).
Another experiment deals with MDA-MB-435. The experiment is described as follows: Growth inhibition of human MDA-MB-435 cells. The settings on record: for CC50: read-out: LC50 (the source's name).
A further experiment has as its system SK-MEL-28. The experiment in a line: Growth inhibition of human SK-MEL-28 cells. The following applies: for CC50: read-out: LC50 (the source's name).
For another experiment, the system named is DU-145. The experiment in a line: Growth inhibition of human DU145 cells. The following applies: for CC50: read-out: LC50 (the source's name).
The subject of experiment [1] is MCF7. The experiment in a line: Growth inhibition of human MCF7 cells. The following applies: for CC50: read-out: LC50 (the source's name).
Another experiment concerns KM12. The experiment in a line: Growth inhibition of human KM12 cells assessed tumor cell growth at 10^-5 M. Details: scale not given: the % may be the effect or the level left. The procedure, abridged: (§1)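 NCI 60-human-tumor-cell-line panel screen. Each compound was tested at a single concentration of 10^-5 M, and percent growth of tumor cells was recorded for each cell line. Growth inhibition was expressed from these percent-growth values.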

Another experiment relates to SNB-19. The experiment in a line: Growth inhibition of human SNB19 cells assessed tumor cell growth at 10^-5 M. Set-up: scale not given: the % may be the effect or the level left. A digest of the protocol:
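Single-dose screen at 10^-5 M across the 60 human tumor cell line panel, run to NCI standards. The value is the percent growth of each cell line in the presence of compound. Compounds active at this dose moved on to five-concentration testing (10^-4 to 10^-8 M).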

In another experiment the test system is LOX IMVI. The experiment is described as follows: Growth inhibition of human LOXIMVI cells assessed tumor cell growth at 10^-5 M. Details: scale not given: the % may be the effect or the level left. The procedure, abridged: as §1
For experiment [2], the system named is MCF7. The experiment in a line: Growth inhibition of human MCF7 cells assessed tumor cell growth at 10^-5 M. Details: scale not given: the % may be the effect or the level left. The procedure, abridged:
as §1

A further experiment deals with MDA-MB-468. The experiment is described as follows: Growth inhibition of human MDA-MB-468 cells assessed tumor cell growth at 10^-5 M. Details: scale not given: the % may be the effect or the level left. The procedure, abridged: as §1
A further experiment deals with HOP-92. The experiment in a line: Growth inhibition of human HOP92 cells. The following applies: for CC50: read-out: LC50 (the source's name).
Another experiment concerns NCI-H226. The experiment is described as follows: Growth inhibition of human NCI-H226 cells. The following applies: for CC50: read-out: LC50 (the source's name).
The next experiment deals with NCI-H23. The experiment is described as follows: Growth inhibition of human NCI-H23 cells.

`O=C1/C(=C\c2coc3ccccc3c2=O)c2ccccc2N1c1c(Cl)cccc1Cl`: the GI50 with HT-29 stood at 3 µM; in the experiment with MDA-MB-435 it was 2.6 µM; in the experiment on SK-MEL-28, 3.8 µM; with DU-145 it was 4.6 µM; in the experiment on MCF7 [1] it was 3.2 µM; with HOP-92, 4.7 µM. In addition, the values for the GI50 with NCI-H226 and in the experiment on NCI-H23 were 20.8 µM and 4.4 µM, respectively. Further, the CC50 with HT-29, with MDA-MB-435, with SK-MEL-28, in the experiment on DU-145, with MCF7 [1] and in the experiment with HOP-92 was more than 100 µM throughout. In the experiment on NCI-H226, the CC50 is more than 100 µM. Besides, the Activity in the experiment with KM12 was found to be 27.09%; in the experiment on SNB-19 it was 62.58%; in the experiment with LOX IMVI, 37.07%; in the experiment with MCF7 [2], 31.61%; with MDA-MB-468 it was 44.85%.
As to `O=C1Nc2ccccc2/C1=C/c1cn(C(=O)c2c(Cl)cccc2Cl)c2ccccc12`, the GI50 in the experiment with HT-29 was found to be 3.8 µM; in the experiment with MDA-MB-435, 2.2 µM; in the experiment with DU-145, 2.7 µM; with HOP-92, 1.5 µM; in the experiment on NCI-H226, 7.4 µM; with NCI-H23 it was 4.1 µM. In addition, the CC50 is 54.9 µM with HT-29; 51.2 µM with MDA-MB-435; 46.7 µM in the experiment on DU-145; more than 100 µM in the experiment with HOP-92; 83.1 µM in the experiment with NCI-H226. The Activity in the experiment with KM12 is given as 54.7%; in the experiment with SNB-19, 68.6%; in the experiment on LOX IMVI, 48.4%; in the experiment on MCF7 [2], 22.9%; in the experiment with MDA-MB-468 it was 32.6%. The LC50 (concentration killing 50% of cells) with NCI-H23 was 50.1 µM.
`CC1=NN(c2cccc(Cl)c2)C(=O)/C1=C\C=C\c1ccccc1`: the GI50 amounted to 2.9 µM in the experiment on HT-29; 2.5 µM in the experiment on MDA-MB-435; 2 µM in the experiment with SK-MEL-28; 2.8 µM in the experiment on DU-145; 1.1 µM in the experiment on MCF7 [1]; 4.6 µM in the experiment with HOP-92. The GI50 in the experiment on NCI-H226 is 2.6 µM; in the experiment with NCI-H23, 2.3 µM. The CC50 in the experiment with HT-29 is more than 100 µM; with MDA-MB-435, more than 100 µM; in the experiment with SK-MEL-28, 8.9 µM; with DU-145, 53.7 µM; in the experiment with MCF7 [1], more than 100 µM; in the experiment on HOP-92, more than 100 µM. In addition, the CC50 in the experiment with NCI-H226 stood at 64.5 µM. Also, the Activity is listed as 16.12% in the experiment with KM12; 37.51% in the experiment on SNB-19; -87.87% in the experiment with LOX IMVI; 5.42% in the experiment with MCF7 [2]; 9.96% with MDA-MB-468. Further, the LC50 (concentration killing 50% of cells) in the experiment with NCI-H23 was more than 100 µM.
`CC1=NN(c2cccc(Cl)c2)C(=O)/C1=C\c1c(O)ccc2ccccc12`: the GI50 in the experiment with HT-29 was more than 100 µM; with MDA-MB-435, more than 100 µM; with DU-145, 70.7 µM; in the experiment on NCI-H226, 47.8 µM; in the experiment with NCI-H23 it was more than 100 µM. Moreover, the CC50 in the experiment with HT-29, in the experiment with MDA-MB-435, in the experiment with DU-145 and with NCI-H226 was more than 100 µM in each case. In addition, the Activity is reported as 21.17% in the experiment on KM12; 31.43% in the experiment with SNB-19; -79.39% with LOX IMVI; 3.07% in the experiment with MCF7 [2]; 34.53% in the experiment on MDA-MB-468. Also, the LC50 (concentration killing 50% of cells) in the experiment on NCI-H23 was more than 100 µM.
On to `O=C1/C(=C\c2ccccn2)c2ccccc2N1c1c(Cl)cccc1Cl`, for which the GI50 was determined as 2.1 µM in the experiment on HT-29; 1.8 µM in the experiment on MDA-MB-435; 2.1 µM with DU-145; 0.01 µM in the experiment on NCI-H226; 3.5 µM in the experiment with NCI-H23. The CC50 was 9.1 µM with HT-29, 61.6 µM in the experiment with MDA-MB-435, 9.1 µM in the experiment with DU-145 and 9.1 µM in the experiment with NCI-H226. The Activity in the experiment with KM12 is -2.11%; with SNB-19 it was 34.85%; in the experiment with LOX IMVI, -89.2%; with MCF7 [2], -10.81%; in the experiment on MDA-MB-468, -17.24%. In the experiment on NCI-H23, this compound came in with an LC50 (concentration killing 50% of cells) of more than 100 µM.

Usually GI50 stands for the concentration at which growth is held to half of that of the control.

Values taken from ChEMBL document CHEMBL1811814, “Synthesis and evaluation of indole, pyrazole, chromone and pyrimidine based conjugates for tumor growth inhibitory activities--development of highly efficacious cytotoxic agents” (Eur J Med Chem, 2010).
